Reference: ChEMBL document CHEMBL4339229, “Chalcones and Chalcone-mimetic Derivatives as Notch Inhibitors in a Model of T-cell Acute Lymphoblastic Leukemia” (ACS Med Chem Lett, 2019)
Active and inactive are the calls of the source.

What was measured:
KOPTK1 [1] = assay: Antiproliferative activity against human KOPTK1 cells harboring activating Notch1 gene mutations assessed as reduction in cell viability at 2.5 uM incubated for 36 hrs by MTS assay; format: functional
Summary of the method: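 Single-point MTS viability screen in KOPTK1 T-ALL cells: 2.5 μM compound or DMSO vehicle for 36 h; viability expressed relative to DMSO; 30% viability decrease used as screening threshold; two independent experiments in triplicate, mean ± SEM.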

KOPTK1 [2] = assay: Antiproliferative activity against human KOPTK1 cells harboring activating Notch1 gene mutations assessed as reduction in cell viability incubated for 36 hrs by MTS assay; format: functional, cell-based; conditions: KOPTK1, 36 h
Summary of the method: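 Dose–response MTS proliferation assay in KOPTK1 cells at 0, 0.5, 1, 2.5, 5, 10, 20 and 50 μM for 36 h; IC50 taken as half-maximal growth-inhibitory concentration; three independent experiments in triplicate, mean ± SD.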

[3] = biological target: Neurogenic locus notch homolog protein 1 (Homo sapiens) (UniProt P46531); assay: Inhibition of NOTCH1 signalling in human KOPTK1 cells harboring activating Notch1 gene mutations assessed as reduction in DELTEX1 mRNA expression at 2.5 uM incubated for 36 hrs by RT-PCR analysis; format: cell-based
Neurogenic locus notch homolog protein 1 (Homo sapiens), sequence (P46531 whole entry, the tested form may be a part): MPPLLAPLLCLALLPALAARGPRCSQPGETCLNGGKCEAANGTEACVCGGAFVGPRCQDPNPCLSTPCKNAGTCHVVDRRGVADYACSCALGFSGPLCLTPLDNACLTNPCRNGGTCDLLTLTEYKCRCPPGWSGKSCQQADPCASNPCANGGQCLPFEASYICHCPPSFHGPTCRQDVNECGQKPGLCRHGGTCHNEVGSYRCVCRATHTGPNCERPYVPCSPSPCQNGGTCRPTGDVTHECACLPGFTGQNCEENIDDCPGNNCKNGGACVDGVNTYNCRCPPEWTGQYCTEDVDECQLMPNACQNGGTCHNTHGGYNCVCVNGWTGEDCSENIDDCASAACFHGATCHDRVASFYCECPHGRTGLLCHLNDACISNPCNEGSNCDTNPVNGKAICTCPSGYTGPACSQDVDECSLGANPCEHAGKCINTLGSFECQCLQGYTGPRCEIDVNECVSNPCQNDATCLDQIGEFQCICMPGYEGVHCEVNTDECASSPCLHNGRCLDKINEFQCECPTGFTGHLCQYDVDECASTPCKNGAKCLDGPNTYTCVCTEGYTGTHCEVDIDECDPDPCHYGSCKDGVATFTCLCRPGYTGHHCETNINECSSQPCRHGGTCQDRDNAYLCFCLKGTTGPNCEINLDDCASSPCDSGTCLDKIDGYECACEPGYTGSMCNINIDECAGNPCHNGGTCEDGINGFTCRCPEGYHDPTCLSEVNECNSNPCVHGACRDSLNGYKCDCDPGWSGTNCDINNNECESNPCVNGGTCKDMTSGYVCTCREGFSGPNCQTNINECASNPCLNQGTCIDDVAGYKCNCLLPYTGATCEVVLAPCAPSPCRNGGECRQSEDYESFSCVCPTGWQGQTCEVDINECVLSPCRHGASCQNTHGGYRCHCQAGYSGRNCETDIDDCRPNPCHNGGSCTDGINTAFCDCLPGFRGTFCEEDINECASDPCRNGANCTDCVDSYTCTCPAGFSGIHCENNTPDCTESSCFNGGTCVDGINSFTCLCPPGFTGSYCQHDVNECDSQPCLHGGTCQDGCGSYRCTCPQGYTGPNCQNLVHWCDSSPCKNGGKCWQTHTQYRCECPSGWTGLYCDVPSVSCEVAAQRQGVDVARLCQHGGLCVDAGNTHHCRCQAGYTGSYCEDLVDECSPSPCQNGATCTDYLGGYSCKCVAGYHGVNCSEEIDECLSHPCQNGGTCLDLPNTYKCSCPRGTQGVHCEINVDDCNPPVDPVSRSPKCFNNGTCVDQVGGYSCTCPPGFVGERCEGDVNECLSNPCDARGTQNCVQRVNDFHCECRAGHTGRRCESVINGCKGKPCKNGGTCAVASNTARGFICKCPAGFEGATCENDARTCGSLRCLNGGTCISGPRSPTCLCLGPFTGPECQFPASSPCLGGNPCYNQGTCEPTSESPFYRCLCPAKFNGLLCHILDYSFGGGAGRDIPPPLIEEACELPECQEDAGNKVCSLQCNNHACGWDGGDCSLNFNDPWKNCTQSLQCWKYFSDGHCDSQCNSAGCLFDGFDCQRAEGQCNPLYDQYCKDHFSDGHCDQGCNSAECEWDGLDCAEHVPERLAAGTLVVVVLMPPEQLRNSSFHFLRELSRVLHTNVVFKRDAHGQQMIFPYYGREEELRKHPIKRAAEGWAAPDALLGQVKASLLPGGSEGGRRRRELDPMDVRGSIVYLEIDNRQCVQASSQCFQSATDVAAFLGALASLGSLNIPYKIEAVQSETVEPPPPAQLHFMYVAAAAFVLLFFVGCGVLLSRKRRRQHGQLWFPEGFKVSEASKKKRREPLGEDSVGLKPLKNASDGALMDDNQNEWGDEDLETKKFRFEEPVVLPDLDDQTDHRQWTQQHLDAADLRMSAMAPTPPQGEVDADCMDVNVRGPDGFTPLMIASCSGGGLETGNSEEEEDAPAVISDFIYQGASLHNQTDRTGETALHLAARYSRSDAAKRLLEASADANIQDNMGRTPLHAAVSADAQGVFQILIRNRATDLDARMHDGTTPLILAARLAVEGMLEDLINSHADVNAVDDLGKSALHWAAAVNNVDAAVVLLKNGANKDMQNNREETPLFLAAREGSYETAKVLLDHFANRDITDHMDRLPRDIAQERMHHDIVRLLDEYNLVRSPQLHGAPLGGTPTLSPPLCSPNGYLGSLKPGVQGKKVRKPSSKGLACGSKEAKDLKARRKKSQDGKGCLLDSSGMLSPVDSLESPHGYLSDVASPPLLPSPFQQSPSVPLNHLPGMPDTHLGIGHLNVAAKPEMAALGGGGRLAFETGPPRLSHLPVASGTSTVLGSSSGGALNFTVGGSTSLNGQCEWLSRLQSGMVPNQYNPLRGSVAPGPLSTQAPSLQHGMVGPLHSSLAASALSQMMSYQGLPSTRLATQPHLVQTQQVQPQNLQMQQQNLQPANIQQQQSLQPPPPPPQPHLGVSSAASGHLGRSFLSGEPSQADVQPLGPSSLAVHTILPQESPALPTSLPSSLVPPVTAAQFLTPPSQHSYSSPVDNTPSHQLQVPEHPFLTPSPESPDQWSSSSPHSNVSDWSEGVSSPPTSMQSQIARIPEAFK
Summary of the method: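 DELTEX1 (DTX1) relative gene expression measured in KOPTK1 cells after 36 h with 2.5 μM compound or DMSO vehicle; three independent experiments in triplicate, mean ± SEM.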

[4] = biological target: Neurogenic locus notch homolog protein 1 (Homo sapiens) (UniProt P46531); assay: Inhibition of NOTCH1 signalling in human KOPTK1 cells harboring activating Notch1 gene mutations assessed as reduction in N1Val protein expression at 2.5 uM incubated for 36 hrs by Western blot analysis; format: cell-based
Summary of the method: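 KOPTK1 cells exposed 36 h to 2.5 μM compound or DMSO; endogenous activated Notch1 intracellular domain (N1Val) detected by Western blot with β-actin loading control; relative levels quantified by optical densitometry versus DMSO.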

KOPTK1 [5] = assay: Induction of cell death in human KOPTK1 cells harboring activating Notch1 gene mutations assessed as increase in cleaved PARP protein expression at 2.5 uM incubated for 36 hrs by Western blot analysis; format: functional, cell-based
Summary of the method: (§1)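 Western blot of KOPTK1 lysates probed for p27kip, full-length and cleaved PARP, β-actin as loading control.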

KOPTK1 [6] = assay: Induction of cell death in human KOPTK1 cells harboring activating Notch1 gene mutations assessed as increase in p27kip protein expression at 2.5 uM incubated for 36 hrs by Western blot analysis; format: functional, cell-based; summary of the method: as §1
HaCaT = assay: Antiproliferative activity against immortalized human HaCaT cells assessed as reduction in cell viability at 2.5 uM incubated for 36 hrs by MTS assay; format: functional, cell-based
Jurkat = assay: Antiproliferative activity against human Jurkat cells assessed as reduction in cell viability at 2.5 uM incubated for 36 hrs by MTS assay; format: functional, cell-based

inhibition [3] | inhibition [4] | Compound | Activity (KOPTK1 [1]) | IC50 (KOPTK1 [2]) | Activity (KOPTK1 [5]) | Activity (KOPTK1 [6]) | Activity (HaCaT) | Activity (Jurkat)
Active | Active | COc1ccc(C(=O)/C=C/c2ccc(O)cc2)c(O)c1 | >=30% | 1.91 µM |  |  |  | 
Active | Active | COc1ccc(C(=O)C2CCc3cc(O)ccc3C2)c(O)c1 (racemic) | >=30% | 2.46 µM | inactive | Active |  | 
Active | Active | COc1ccc2c(c1)CCC(C(=O)c1ccc(OC)cc1OC)C2 (racemic) | >=30% | 1.37 µM | Active | inactive | Active | Active
Active | Active | COc1ccc2c(c1)CC(C(=O)c1ccc(OC)cc1OC)CC2 (racemic) | >=30% | 0.72 µM | Active | inactive | Active | Active

Continued, compound first:

Compound | inhibition [3] | inhibition [4] | Activity (KOPTK1 [1]) | IC50 (KOPTK1 [2]) | Activity (KOPTK1 [5]) | Activity (KOPTK1 [6]) | Activity (HaCaT) | Activity (Jurkat)
COc1ccc(C(=O)/C=C/c2ccc(O)c(C)c2)c(O)c1 | Active | Active | >=30% |  | Active | Active |  | 
Cc1ccc(C(=O)/C=C/c2ccc(O)cc2)cc1 | Active | Active | >=30% | 3.83 µM | inactive | Active |  | 
